According to ChEMBL document CHEMBL1122905, “4-Deoxypyrido[1',2':1,2]imidazo[5,4-c]rifamycin SV derivatives. A new series of semisynthetic rifamycins with high antibacterial activity and low gastroenteric absorption” (1985):
Converted amounts (≈) assume the structure as drawn.

Assays:
[1] = tested on: Staphylococcus aureus; experiment: Effective dose against Staphylococcus aureus in mice for peroral administration.; format: functional; details: po
[2] = tested on: Escherichia coli; experiment: Antimicrobial activity derived as minimum inhibitory concentration are determined using brain-heart infusion medium against Escherichia coli ML/35.; format: functional
Outline: (§1)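 Broth dilution in brain-heart infusion. Inoculum 10^6 cells/mL. MIC taken as the lowest antibiotic concentration preventing visible growth after 24 h at 35 °C.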

[3] = tested on: Salmonella paratyphi; experiment: Antimicrobial activity derived as minimum inhibitory concentration are determined using brain-heart infusion medium against Salmonella paratyphi B0248 K(Sclavo); format: functional, Salmonella enterica subsp. enterica serovar Paratyphi A; details: Salmonella enterica
Outline: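 Broth dilution in brain-heart infusion. Inoculum 10^6 cells/mL. Incubated 24 h at 35 °C. MIC taken as the lowest antibiotic concentration that prevented visible growth.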

[4] = tested on: Staphylococcus aureus; experiment: Antimicrobial activity derived as minimum inhibitory concentration are determined using brain-heart infusion medium against Staphylococcus aureus 209 P(FDA); format: functional; outline: as §1
[5] = tested on: Pseudomonas aeruginosa; experiment: Antimicrobial activity derived as minimum inhibitory concentration are determined using brain-heart infusion medium against Pseudomonas aeruginosa ATCC 10145; format: functional; outline: as §1
[6] = tested on: Klebsiella pneumoniae; experiment: Antimicrobial activity derived as minimum inhibitory concentration are determined using brain-heart infusion medium against Klebsiella Pneumoniae Ottaviani; format: functional; outline: as §1
[7] = tested on: Staphylococcus aureus; experiment: Effective dose against Staphylococcus aureus in mice for subcutaneous administration.; format: functional; details: sc
[8] = tested on: Staphylococcus aureus; experiment: Effective dose against infection of the mice due to Staphylococcus aureus administered perorally; format: functional; details: po

SMILES | ED50 [1] [mg/kg] | MIC [2] [µg/mL] | MIC [3] [µg/mL] | MIC [4] [µg/mL] | MIC [5] [µg/mL] | MIC [6] [µg/mL] | ED50 [7] [mg/kg] | ED50 [8] [mg/kg]
COC1/C=C/OC2(C)Oc3c(C)c(O)c4c(O)c(c5c([n-]c6cccc[n+]65)c4c3C2=O)NC(=O)/C(C)=C\C=C\C(C)C(O)C(C)C(O)C(C)C(OC(C)=O)C1C (centres undefined) | 10.3 | 3 (≈ 3.89 µM) | 3 (≈ 3.89 µM) | < 0.005 | 6 (≈ 7.77 µM) | 6 (≈ 7.77 µM) | 0.21 | –
COC1/C=C/OC2(C)Oc3c(C)c(O)c4c(O)c(c5c([n-]c6cc(C)cc[n+]65)c4c3C2=O)NC(=O)/C(C)=C\C=C\C(C)C(O)C(C)C(O)C(C)C(OC(C)=O)C1C (centres undefined) | – | 6 (≈ 7.63 µM) | 6 (≈ 7.63 µM) | < 0.005 | 15 (≈ 19.1 µM) | 25 (≈ 31.8 µM) | – | > 10
COC1/C=C/OC2(C)Oc3c(C)c(O)c4c(O)c(c5c([n-]c6c7ccccc7cc[n+]65)c4c3C2=O)NC(=O)/C(C)=C\C=C\C(C)C(O)C(C)C(O)C(C)C(OC(C)=O)C1C (centres undefined) | 2.22 | 12 (≈ 14.6 µM) | 3 (≈ 3.65 µM) | < 0.005 | 0.7 (≈ 0.852 µM) | 12 (≈ 14.6 µM) | 0.81 | –
CC[N+](CC)(CC)c1c2c(O)c3c(O)c(C)c4c(c3c1O)C(=O)C(C)(O/C=C/C(OC)C(C)C(OC(C)=O)C(C)C(O)C(C)C(O)C(C)/C=C/C=C(/C)C(=O)N2)O4.[Br-] (centres undefined) | > 20 | > 50 | 25 | 0.005 | 12 | 50 | – | –
COC1/C=C/OC2(C)Oc3c(C)c(O)c4c(O)c(c(-[n+]5ccccc5)c(O)c4c3C2=O)NC(=O)/C(C)=C\C=C\C(C)C(O)C(C)C(O)C(C)C(OC(C)=O)C1C.[Br-] (centres undefined) | > 20 | > 50 | 50 | 0.005 | 12 | > 50 | – | –
COC(=O)c1ccc[n+](-c2c3c(O)c4c(O)c(C)c5c(c4c2O)C(=O)C(C)(O/C=C/C(OC)C(C)C(OC(C)=O)C(C)C(O)C(C)C(O)C(C)/C=C/C=C(/C)C(=O)N3)O5)c1.[Br-] (centres undefined) | – | > 50 | 25 | 0.07 | > 50 | > 50 | – | –
COC1/C=C/OC2(C)Oc3c(C)c(O)c4c(O)c(c(-[n+]5cccc(C(N)=O)c5)c(O)c4c3C2=O)NC(=O)/C(C)=C\C=C\C(C)C(O)C(C)C(O)C(C)C(OC(C)=O)C1C.[Br-] (centres undefined) | > 20 | > 50 | > 50 | 0.1 | > 50 | > 50 | – | –
COC1/C=C/OC2(C)Oc3c(C)c(O)c4c(O)c(c5c([n-]c6c(C)ccc[n+]65)c4c3C2=O)NC(=O)/C(C)=C\C=C\C(C)C(O)C(C)C(O)C(C)C(OC(C)=O)C1C (centres undefined) | > 10 | 6 (≈ 7.63 µM) | 6 (≈ 7.63 µM) | < 0.005 | 0.7 (≈ 0.891 µM) | 6 (≈ 7.63 µM) | 0.47 | –
CO[C@H]1/C=C/O[C@@]2(C)Oc3c(C)c(O)c4c(O)c(c(/C=N/N5CCN(C)CC5)c(O)c4c3C2=O)NC(=O)/C(C)=C\C=C\[C@H](C)[C@H](O)[C@@H](C)[C@@H](O)[C@@H](C)[C@H](OC(C)=O)[C@@H]1C [RIFAMPIN] | 0.14 | 6 (≈ 7.29 µM) | 12 (≈ 14.6 µM) | < 0.005 | 12 (≈ 14.6 µM) | 25 (≈ 30.4 µM) | 0.14 | –
COC1/C=C/OC2(C)Oc3c(C)c(O)c4c(O)c(c5c([n-]c6ccc(OCc7ccccc7)c[n+]65)c4c3C2=O)NC(=O)/C(C)=C\C=C\C(C)C(O)C(C)C(O)C(C)C(OC(C)=O)C1C (centres undefined) | – | 50 (≈ 56.9 µM) | > 50 | < 0.005 | 50 (≈ 56.9 µM) | > 50 | – | –
COC1/C=C/OC2(C)Oc3c(C)c(O)c4c(O)c(c(-[n+]5ccc(C(C)(C)C)cc5)c(O)c4c3C2=O)NC(=O)/C(C)=C\C=C\C(C)C(O)C(C)C(O)C(C)C(OC(C)=O)C1C.[Br-] (centres undefined) | – | > 50 | > 50 | 0.01 | > 50 | > 50 | – | –
COC1/C=C/OC2(C)Oc3c(C)c(O)c4c(O)c(c5c([n-]c6ccc(C)c[n+]65)c4c3C2=O)NC(=O)/C(C)=C\C=C\C(C)C(O)C(C)C(O)C(C)C(OC(C)=O)C1C (centres undefined) | > 5 | 6 (≈ 7.63 µM) | 6 (≈ 7.63 µM) | < 0.005 | 3 (≈ 3.82 µM) | 12 (≈ 15.3 µM) | > 2.5 | –
